{"data": "Assay results pooled from the literature", "organism": "Plasmodium falciparum", "observed": "parasite growth", "note": "Each line is one published result; the experiments were not run side by side. pEC50: −log10 of the molar value."}
{"Structure (SMILES)": "C[C@H]1[C@@H](O)O[C@@H]2O[C@@]3(C)CC[C@H]4[C@H](C)CC[C@@H]1[C@@]24OO3", "test system": "NF54", "setting": "48 h, gametocyte", "pEC50": 7.94}
{"Structure (SMILES)": "CC(C)(C)OC(=O)Nc1ccc2c(Nc3ccc(OCc4cccc(F)c4)c(Cl)c3)ccnc2c1", "test system": "D6", "setting": "drug-resistant strain, blood stage", "pEC50": 7.30}
{"Structure (SMILES)": "Cn1cc(-c2cnc3[nH]cc(-c4cn(Cc5cccc(F)c5F)nn4)c3c2)cn1", "test system": "3D7", "setting": "72 h, blood stage", "pEC50": 6.22}
{"Structure (SMILES)": "CCCNCC(O)COc1ccccc1C(=O)CCc1ccccc1 (centres unmarked)", "assay": "SYBR Green", "test system": "3D7", "setting": "blood stage", "pEC50": 5.57}
{"Structure (SMILES)": "CCOC(=O)c1c(NC(=O)c2ccccc2)sc2c(O)c(CCN(C)C)ccc12", "test system": "3D7", "setting": "48 h, blood stage", "pEC50": "≥ 6.70"}
{"Structure (SMILES)": "Cc1ccc(Nc2ccnc3cc(-c4ccc(S(=O)(=O)N5CCN(C)CC5)cc4)ccc23)cn1", "test system": "D6", "setting": "drug-resistant strain, blood stage", "pEC50": 7.66}
{"Structure (SMILES)": "CCn1cc(-c2nc(C)no2)c(=O)c2cc(F)c(N3CCN(C)CC3)cc21", "test system": "3D7", "setting": "72 h, blood stage", "pEC50": 5.34}
{"Structure (SMILES)": "CN1CCN(S(=O)(=O)c2cccc(-c3ccc4c(Nc5ccc(OCc6cccc(F)c6)c(Cl)c5)ccnc4c3)c2)CC1", "test system": "D6", "setting": "drug-resistant strain, blood stage", "pEC50": 8.00}
{"Structure (SMILES)": "COc1cc(OC)c(CCNC(=O)c2cn3cc(-c4cc(OCC(=O)O)ccc4OC)nc3s2)c(OC)c1", "test system": "3D7", "setting": "72 h, blood stage", "pEC50": 5.65}
{"Structure (SMILES)": "CCn1cc(-c2nc(C)no2)c(=O)c2cc(F)c(N3CCC(c4ccccc4)CC3)cc21", "test system": "3D7", "setting": "72 h, blood stage", "pEC50": 7.52}
{"Structure (SMILES)": "COc1ccc(Nc2ccnc3cc(-c4ccc(S(=O)(=O)N5CCN(C)CC5)cc4)ccc23)cc1", "test system": "D6", "setting": "drug-resistant strain, blood stage", "pEC50": 7.74}
{"Structure (SMILES)": "CCn1cc(-c2nc(C)no2)c(=O)c2cc(F)c(N3CCC(Cc4ccccc4)CC3)cc21", "test system": "3D7", "setting": "blood stage", "pEC50": 7.49}
{"Structure (SMILES)": "CC/N=C(\\c1ccc(OC)c(OC)c1)N1CCCc2cc(C3=NNC(=O)SC3C)ccc21 (centres unmarked)", "test system": "3D7", "setting": "72 h, blood stage", "pEC50": 5.75}
{"Structure (SMILES)": "COc1ccc(Nc2ccnc3cc(-c4cnc(N5CCN(C)CC5)nc4)ccc23)cc1Cl", "test system": "D6", "setting": "drug-resistant strain, blood stage", "pEC50": 7.46}
{"Structure (SMILES)": "CCn1cc(-c2nc(C)no2)c(=O)c2cc(F)c(N3CCN(C(C)=O)CC3)cc21", "test system": "3D7", "setting": "72 h, blood stage", "pEC50": "< 5.00"}
{"Structure (SMILES)": "COc1ncc(Nc2ccnc3cc(-c4ccc(S(=O)(=O)N5CCN(C)CC5)cc4)ccc23)cn1", "test system": "D6", "setting": "drug-resistant strain, blood stage", "pEC50": 7.30}
{"Structure (SMILES)": "COc1cc(C(=O)N(C)C)ccc1-c1cc2nccc(-c3ccc4ccncc4c3)c2o1", "test system": "3D7", "setting": "72 h, blood stage", "pEC50": 6.00}
{"Structure (SMILES)": "CCn1cc(-c2nc(C)no2)c(=O)c2cc(F)c(N3CCCC3)cc21", "test system": "3D7", "setting": "72 h, blood stage", "pEC50": 6.30}
{"Structure (SMILES)": "O=C(Nc1ccc(CNc2ncnc3ccccc23)cc1)c1ccc(Cl)c(F)c1", "test system": "3D7", "setting": "72 h, blood stage", "pEC50": 5.82}
{"Structure (SMILES)": "CCn1cc(-c2nc(C)no2)c(=O)c2cc(F)c(N3CCCCCC3)cc21", "test system": "3D7", "setting": "72 h, blood stage", "pEC50": 7.46}
